MT1-MMP act inh – blockers of MT1-MMP proenzyme processing, primary screen, HT1080 RFP-PRO-GFP cells, GFP/RFP fluorescence | 0.061% of 360,000 active | AID 651647, 2012 | Matrix metalloproteinase-14 (Homo sapiens), P50281 | GFP/RFP ratio fluorescence, overnight; percent of plate control window, DMSO zero | GFP/RFP ratio change, % at 20 µM;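 active = GFP/RFP ratio change of at least 30% with cell ATP level not reduced by more than half and red fluorescence within 50% of control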
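Assay system: HT1080 RFP-PRO-GFP cells | Dosing: 20 µM single dose, 1% DMSO | Incubation: Cells overnight before dosing, compound overnight, 37 °C, 5% CO2 | Evaluation: GFP/RFP fluorescence ratio | Control set: DMSO-only wells and HT1080 RFP-L50D-GFP cell wells as references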
Exocytosis inh – LAMP-1 surface exposure blockers, TALL-104 cells – cell-based, flow cytometry, MLPCN library, primary screen | TALL-104 LAMP-1 surface exposure; cells stimulated with thapsigargin and PMA | inhibition, % at 10 µM | 0.66% of 360,000 active;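 active = inhibition above about 55%, limit read from the data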
VLA-4 inh – inhibition in human VLA-4 binding assay, primary screen, VLA-4 allosteric modulator project, MLPCN library, flow cytometry, VLA-4 expressing cells; Integrin alpha-4 (Homo sapiens), P13612; ligand binding flow cytometry; inhibition, % (about 7 µM as worked out from the volumes in the protocol); 0.2% of 330,000 active; in the data active = inhibition above about 50%
FGF22 binding – binders of human FGF22 protein, primary screen, FGF22 synaptogenesis inhibitor project, biophysical, thermal shift, single point. 1.5% of 340,000 active. AID 651658, 2012. Fibroblast growth factor 22 (Homo sapiens), Q9HCT0. recombinant FGF22 thermal shift, SYPRO orange fluorescence; percent of sucrose octasulfate shift, DMSO zero. activity (Tm shift, normalised), % at 9.99 µM;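 active = mean Tm shift, scaled 0 neutral to 100 positive control, at about 1.3% or above, every replicate too, limit read from the data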
ABCB6 inh 2 – ABCB6 transporter inhibitors, primary screen, K562-ABCB6 cells, flow cytometry, MLPCN library | K562-ABCB6 porphyrin accumulation, 1 h; hits give low values | fluorescence ratio to DMSO, % at 10 µM | ATP-binding cassette sub-family B member 6 (Homo sapiens), Q9NP58 | 0.19% of 360,000 active;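 active = fluorescence ratio to DMSO below 75%, the collection mean minus 3 SD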;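 note: signal is porphyrin accumulated inside mitochondria; 100% equals median channel fluorescence of DMSO control wells; lower ratio means ABCB6 inhibition with less porphyrin fluorescence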
Target sequence (Q9NP58 whole entry, looked up): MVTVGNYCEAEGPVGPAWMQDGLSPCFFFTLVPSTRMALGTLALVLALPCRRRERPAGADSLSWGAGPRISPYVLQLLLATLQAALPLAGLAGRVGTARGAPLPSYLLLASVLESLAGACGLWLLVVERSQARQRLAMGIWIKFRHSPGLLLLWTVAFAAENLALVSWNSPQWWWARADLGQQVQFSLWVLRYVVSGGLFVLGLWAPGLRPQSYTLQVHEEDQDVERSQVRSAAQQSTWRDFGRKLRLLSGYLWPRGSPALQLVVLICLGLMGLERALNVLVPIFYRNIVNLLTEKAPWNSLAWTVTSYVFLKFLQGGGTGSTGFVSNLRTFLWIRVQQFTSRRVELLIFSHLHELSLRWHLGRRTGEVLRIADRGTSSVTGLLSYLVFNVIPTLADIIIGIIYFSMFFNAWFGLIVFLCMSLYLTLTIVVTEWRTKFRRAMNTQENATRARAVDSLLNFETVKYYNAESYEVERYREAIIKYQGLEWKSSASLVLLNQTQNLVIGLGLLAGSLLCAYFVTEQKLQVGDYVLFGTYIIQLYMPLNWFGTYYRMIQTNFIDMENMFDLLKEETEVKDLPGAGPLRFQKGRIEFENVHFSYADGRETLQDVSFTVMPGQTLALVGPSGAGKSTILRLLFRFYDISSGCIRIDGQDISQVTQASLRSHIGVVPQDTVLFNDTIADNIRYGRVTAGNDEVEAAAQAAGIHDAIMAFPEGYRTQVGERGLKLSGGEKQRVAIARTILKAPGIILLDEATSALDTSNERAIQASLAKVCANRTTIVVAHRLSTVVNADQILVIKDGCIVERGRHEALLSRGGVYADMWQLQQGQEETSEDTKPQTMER
DAGLB inhibitor – DAGLB lipase inhibitors, primary screen, biochemical, fluorescence, HTS; Diacylglycerol lipase-beta (Homo sapiens), Q8NCG7; HEK293T DAGLB membrane lysate, EnzChek fluorogenic substrate; inhibition, % at 5.17 µM; 0.059% of 340,000 active; in the data active = inhibition above about 34%;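 note: 0% = enzyme with vehicle and 100% = wells lacking enzyme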
Active calls of the source: *; / = no result shown. Hits are enriched below; roughly 2% of the tested compounds scored in any of these assays.

SMILES	MT1-MMP act inh	Exocytosis inh	VLA-4 inh	FGF22 binding	ABCB6 inh 2	DAGLB inhibitor
Cc1cn(C2OC(COC(=O)c3ccccc3)C(O)C2Cl)c(=O)[nH]c1=O (centres undefined)	-1	-1	-6	43*	94	3
Cc1noc(C)c1NC(=O)N(C)C[C@@H]1Oc2c(NS(=O)(=O)c3ccc(Cl)cc3)cccc2C(=O)N([C@@H](C)CO)C[C@@H]1C	/	/	/	0	/	/
O=C(CN(C(=O)c1csnn1)c1cccc(F)c1)NCc1ccc2c(c1)OCO2	-4	-1	5	43*	93	1
Cc1cc(NC(=O)Cn2ccsc2=N)c([N+](=O)[O-])cc1C	2	-3	-1	43*	104	2
Cc1nn(-c2ccccc2)c(C)c1/C=C1\C(=O)N(C)C(=S)N1C	1	-4	-7	43*	91	-1
COc1ccc(CCNC(=O)c2n[nH]c(=O)c3ccccc23)cc1	1	-2	21	/	100	-1
CCOC(=O)C1(Cc2ccc(Cl)cc2)CCN(C(=O)c2cc(C)nc(C)n2)CC1	0	-2	2	43*	98	-6
O=[N+]([O-])c1ccc(N=Nc2ncc[nH]2)cc1	-17	79*	-336	0	324	4
O=[N+]([O-])c1cnc(Sc2ccncn2)s1	4	61*	39	0	103	-5
O=C(NC1CCCCC1c1ccccc1)c1ccccc1 (centres undefined)	-1	-12	/	44*	102	3
C[C@@H]1CN([C@@H](C)CO)C(=O)c2cccc(NC(=O)Nc3ccc(F)cc3)c2O[C@H]1CN(C)S(C)(=O)=O	/	/	/	0	/	/
COc1ccc2c3c([nH]c2c1)[C@@H](CO)N(C(=O)c1ccccc1)CC31CN(C(=O)c2cccc(F)c2)C1	/	/	/	0	/	/
O=C1c2ccccc2C(=O)N1CCCc1cn(C[C@H]2CC[C@@H]([C@@H]3CC[C@H](Cn4cc(CCCN5C(=O)c6ccccc6C5=O)nn4)O3)O2)nn1	3	67*	-6	0	96	-2
Cc1cc(CSc2nc(C)cc(=O)[nH]2)c2ncccc2c1	1	-1	-6	43*	98	-1
COC(=O)C[C@H]1CC[C@@H]2[C@@H](COc3ccc(NC(=O)Nc4ccccc4C)cc3C(=O)N2C)O1	/	/	/	0	/	/
Cc1ccc(N2CC(O)=C(c3nc4ccccc4c(=O)[nH]3)C2=N)cc1C	2	-1	7	43*	103	-2
CCCC(=O)Nc1ccc2c(c1)C(=O)N(C)C[C@H](OC)[C@H](C)CN(Cc1nccs1)[C@@H](C)CO2	/	/	/	0	/	/
CCC(c1ccccc1)C(CC)c1cc(O)c(O)c(O)c1 (centres undefined)	-1	-9	/	43*	106	-1
CCN1C/C(=C\c2cccc([N+](=O)[O-])c2)C(=O)/C(=C/c2cccc([N+](=O)[O-])c2)C1	-17	83*	/	0	89	3
C#CC(=O)N(c1cc(OC)ccc1OC)C(C(=O)NC1CCCC1)c1cccs1 (centres undefined)	-23	21	5	/	64*	0
CSc1nc2ccc(NC(=O)C3=NNC(=O)CC3)cc2s1	-2	6	9	43*	98	0
Cc1cc(C)c(S(C)(=O)=O)c(NN)n1	0	1	-1	44*	97	-2
C/C=C/c1ccc(OCC(=O)Nc2ccc(C(N)=O)cc2)c(OC)c1	0	2	1	44*	93	-2
COc1ccc(CN(C)C[C@H]2OCCCC[C@H](C)Oc3ccc(NC(=O)NC(C)C)cc3C(=O)N([C@@H](C)CO)C[C@@H]2C)cc1	/	/	/	0	/	/
C[C@H]1CN([C@@H](C)CO)S(=O)(=O)c2ccc(-c3ccncc3)cc2O[C@H]1CN(C)S(=O)(=O)c1ccccc1F	/	/	/	0	/	/
